Measurements: ChEMBL document CHEMBL2380235, “Discovery of N-{4-[(3-hydroxyphenyl)-3-methylpiperazin-1-yl]methyl-2-methylpropyl}-4-phenoxybenzamide analogues as selective kappa opioid receptor antagonists” (J Med Chem, 2013)
Activity calls are given as the source filed them. The calls are words filed in the database; no cut-off is given here.

Legend:
[1] = target: Kappa-type opioid receptor (Homo sapiens) (UniProt P41145); test: Antagonist activity at human kappa opioid receptor expressed in CHO cells assessed as inhibition of U69,593-stimulated [35S]GTPgammaS binding at 10 nM relative to control; assay type: functional, cell-based
Sequence of Kappa-type opioid receptor (Homo sapiens) (P41145 whole entry): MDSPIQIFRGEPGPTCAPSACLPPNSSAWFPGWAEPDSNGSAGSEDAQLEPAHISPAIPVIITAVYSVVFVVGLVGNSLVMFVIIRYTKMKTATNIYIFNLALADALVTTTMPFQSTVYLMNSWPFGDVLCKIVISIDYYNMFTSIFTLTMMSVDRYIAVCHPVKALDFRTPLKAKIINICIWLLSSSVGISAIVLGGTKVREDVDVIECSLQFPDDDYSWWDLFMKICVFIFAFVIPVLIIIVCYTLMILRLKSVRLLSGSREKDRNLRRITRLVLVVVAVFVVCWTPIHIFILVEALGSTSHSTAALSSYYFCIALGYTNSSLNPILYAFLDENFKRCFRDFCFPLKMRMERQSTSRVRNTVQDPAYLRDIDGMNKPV

[2] = species on record: Homo sapiens; test: Selectivity ratio of Ke for human delta opioid receptor to Ke for human kappa opioid receptor
[3] = target: Delta-type opioid receptor (Homo sapiens) (UniProt P41143); test: Antagonist activity at human delta opioid receptor expressed in CHO cells assessed as inhibition of DPDPE-stimulated [35S]GTPgammaS binding; assay type: functional, cell-based
Sequence of Delta-type opioid receptor (Homo sapiens) (P41143 whole entry): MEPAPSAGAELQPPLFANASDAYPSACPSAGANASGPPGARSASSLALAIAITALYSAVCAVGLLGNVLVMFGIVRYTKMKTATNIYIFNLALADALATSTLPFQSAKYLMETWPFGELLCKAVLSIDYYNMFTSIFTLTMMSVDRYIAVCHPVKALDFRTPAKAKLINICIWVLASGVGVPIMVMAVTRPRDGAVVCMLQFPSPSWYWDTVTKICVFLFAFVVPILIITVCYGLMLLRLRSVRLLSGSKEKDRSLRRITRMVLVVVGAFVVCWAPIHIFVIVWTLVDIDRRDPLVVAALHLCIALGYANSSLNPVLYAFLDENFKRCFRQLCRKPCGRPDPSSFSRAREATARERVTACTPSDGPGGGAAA
Method in brief: (§1)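 Agonist concentration-response curves (eight concentrations, duplicate) were run with or without a single test-compound concentration. Ke = [L]/(DR−1), where [L] is the test-compound concentration and DR is the ratio of agonist EC50 with versus without compound. At least two test-compound concentrations were used, chosen to shift agonist EC50 rightward at least four-fold while keeping a clear upper asymptote.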

[4] = target: Delta-type opioid receptor (Homo sapiens) (UniProt P41143); test: Intrinsic activity at human delta opioid receptor expressed in CHO cells at 10 uM by [35S]GTPgammaS binding assay; assay type: functional, cell-based
[5] = species on record: Homo sapiens; test: Selectivity ratio of Ke for human mu opioid receptor to Ke for human kappa opioid receptor
[6] = target: Kappa-type opioid receptor (Homo sapiens) (UniProt P41145); test: Intrinsic activity at human kappa opioid receptor expressed in CHO cells at 10 uM by [35S]GTPgammaS binding assay; assay type: functional, cell-based
[7] = target: Mu-type opioid receptor (Homo sapiens) (UniProt P35372); conditions: CHO
Sequence of Mu-type opioid receptor (Homo sapiens) (P35372 whole entry): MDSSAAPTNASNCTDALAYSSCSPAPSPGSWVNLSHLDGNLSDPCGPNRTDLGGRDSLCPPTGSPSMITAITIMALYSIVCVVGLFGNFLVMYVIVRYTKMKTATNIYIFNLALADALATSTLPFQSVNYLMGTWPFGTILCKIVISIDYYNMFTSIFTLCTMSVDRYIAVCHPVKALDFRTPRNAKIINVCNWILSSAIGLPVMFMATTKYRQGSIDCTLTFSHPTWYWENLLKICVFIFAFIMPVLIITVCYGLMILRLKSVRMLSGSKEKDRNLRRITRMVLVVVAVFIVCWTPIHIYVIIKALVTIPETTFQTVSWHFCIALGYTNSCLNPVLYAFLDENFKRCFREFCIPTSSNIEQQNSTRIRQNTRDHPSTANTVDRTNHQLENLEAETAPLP

[8] = target: Kappa-type opioid receptor (Homo sapiens) (UniProt P41145); test: Antagonist activity at human kappa opioid receptor expressed in CHO cells assessed as inhibition of U69,593-stimulated [35S]GTPgammaS binding; assay type: functional, cell-based; method in brief: as §1

| inhibition [1] [%] | Ratio Ke [2] | Activity [4] | Ratio Ke [5] | Activity [6] | Ke [8] [nM] | SMILES | Ke [3] [nM] | Ke [7] [nM] |
| --- | --- | --- | --- | --- | --- | --- | --- | --- |
| > 60 | 83 | inactive | 7.5 | inactive | 2.8 | CCCCc1ccc(C(=O)N[C@H](CN2CCN(c3cccc(O)c3)[C@@H](C)C2)C(C)C)cc1 |  |  |
| > 60 | 137 | inactive | 4.7 | inactive | 1.87 | CC(C)[C@@H](CN1CCN(c2cccc(O)c2)[C@@H](C)C1)NC(=O)c1ccc(-c2ccccc2)cc1 |  |  |

| SMILES | inhibition [1] [%] | Ratio Ke [2] | Activity [4] | Ratio Ke [5] | Activity [6] | Ke [8] [nM] | Ke [3] [nM] | Ke [7] [nM] |
| --- | --- | --- | --- | --- | --- | --- | --- | --- |
| CC(C)[C@@H](CN1CCN(c2cccc(O)c2)[C@@H](C)C1)NC(=O)c1ccc(Oc2ccccc2)cc1 | > 60 | 671 | inactive | 60 | inactive | 0.85 | 570 | 51 |
